Assay results reported in PMC12377214 (RSC Advances, 2025).
Where “and” joins values, the source holds several entries; their conditions need not be identical. Identical values can stand only once. Blank lines part the entries; values can stand above or below the compound they belong to.

Tests used:
[1] = tested on: MDA-MB-231 (breast adenocarcinoma); assay: Antiproliferative SRB assay, MDA-MB-231; format: cell-based, human; settings: for IC50: Homo sapiens, MDA-MB-231, 72 h, read-out: pIC50 MDA-MB-231 (converted); for Selectivity index (SI) MDA-MB-231: IC50 BALB/3T3 / IC50 MDA-MB-231
[2] = tested on: MV4-11 cell line; assay: Cell cycle analysis; format: cell-based; settings: for Cell percentage SubG1: control 7.12 ± 0.569; for Cell percentage G2/M: control 20.98 ± 0.614; for Cell percentage S: control 24.54 ± 2.475; for Cell percentage G0/G1: control 45.40 ± 3.051
[3] = tested on: HepG-2 (hepatocellular carcinoma); assay: Antiproliferative SRB assay, HepG2; format: cell-based, human; settings: for IC50: Homo sapiens, HepG2, 72 h, read-out: pIC50 HepG2 (converted); for Selectivity index (SI) HepG2: IC50 BALB/3T3 / IC50 HepG2
[4] = tested on: MV4-11 cell line; assay: Antiproliferative MTT assay, MV4-11; format: cell-based; settings: Homo sapiens, MV4-11, read-out: Anti-proliferative IC50 MV4-11
Outline: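 MV4-11 cells grown in RPMI 1640 with stable glutamine, 10% FBS, 1.0 mM sodium pyruvate and penicillin/streptomycin at 37 °C, 5% CO2. Seeded at 2000 cells/well, then treated after 24 h with test compound (DMSO stock of 10 mg mL−1 diluted in medium; 0.1–100 μg mL−1) for 72 h. MTT added for 4 h, formazan dissolved in DMF, A570 read. IC50 calculated.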

[5] = tested on: A498 (kidney carcinoma); assay: Antiproliferative SRB assay, A-498; format: cell-based, human; settings: for IC50: Homo sapiens, A498, 72 h, read-out: pIC50 A-498 (converted); for Selectivity index (SI) A498: IC50 BALB/3T3 / IC50 A498
[6] = biological target: VEGFR-2 (Homo sapiens, UniProt P35968); assay: In vitro VEGFR-2 kinase inhibitory assay; format: biochemical
Chain of VEGFR-2 (P35968 20-1356): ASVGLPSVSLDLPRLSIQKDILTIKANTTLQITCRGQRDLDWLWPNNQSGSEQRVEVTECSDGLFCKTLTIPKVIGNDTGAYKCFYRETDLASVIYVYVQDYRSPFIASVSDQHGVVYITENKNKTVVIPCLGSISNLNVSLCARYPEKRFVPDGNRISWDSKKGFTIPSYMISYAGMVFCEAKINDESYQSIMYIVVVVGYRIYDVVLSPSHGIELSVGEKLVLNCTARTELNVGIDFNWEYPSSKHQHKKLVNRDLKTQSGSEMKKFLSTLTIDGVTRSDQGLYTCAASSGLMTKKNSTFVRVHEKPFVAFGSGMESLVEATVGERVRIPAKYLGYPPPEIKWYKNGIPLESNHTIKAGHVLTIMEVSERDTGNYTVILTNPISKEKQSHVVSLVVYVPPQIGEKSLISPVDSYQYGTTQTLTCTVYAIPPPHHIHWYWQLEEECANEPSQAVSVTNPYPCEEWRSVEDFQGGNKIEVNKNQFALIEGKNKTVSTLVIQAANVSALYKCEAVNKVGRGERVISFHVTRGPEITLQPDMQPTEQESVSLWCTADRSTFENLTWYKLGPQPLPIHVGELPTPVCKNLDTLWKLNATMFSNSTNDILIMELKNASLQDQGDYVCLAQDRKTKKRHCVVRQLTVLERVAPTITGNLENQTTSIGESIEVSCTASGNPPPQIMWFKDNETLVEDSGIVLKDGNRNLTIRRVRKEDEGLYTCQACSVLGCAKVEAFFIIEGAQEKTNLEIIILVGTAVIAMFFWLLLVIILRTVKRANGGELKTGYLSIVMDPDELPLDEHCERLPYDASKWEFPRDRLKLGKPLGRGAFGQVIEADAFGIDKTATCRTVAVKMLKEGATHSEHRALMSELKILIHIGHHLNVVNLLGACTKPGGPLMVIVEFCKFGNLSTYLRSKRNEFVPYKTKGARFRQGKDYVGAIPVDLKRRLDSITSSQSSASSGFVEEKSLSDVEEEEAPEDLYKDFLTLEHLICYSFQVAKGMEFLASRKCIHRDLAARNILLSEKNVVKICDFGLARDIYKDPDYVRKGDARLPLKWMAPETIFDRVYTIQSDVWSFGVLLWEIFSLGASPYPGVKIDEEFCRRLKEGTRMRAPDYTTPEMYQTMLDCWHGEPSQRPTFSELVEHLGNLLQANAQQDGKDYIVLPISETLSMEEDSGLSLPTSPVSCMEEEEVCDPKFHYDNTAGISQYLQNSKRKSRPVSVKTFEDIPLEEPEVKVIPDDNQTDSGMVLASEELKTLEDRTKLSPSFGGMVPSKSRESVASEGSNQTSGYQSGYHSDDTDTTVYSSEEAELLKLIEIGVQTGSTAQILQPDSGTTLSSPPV

[7] = biological target: CDK6/Cyclin D3 (Homo sapiens, UniProt Q00534); assay: In vitro CDK6 inhibitory assay; format: biochemical
Chain of CDK6/Cyclin D3 (Q00534 whole entry): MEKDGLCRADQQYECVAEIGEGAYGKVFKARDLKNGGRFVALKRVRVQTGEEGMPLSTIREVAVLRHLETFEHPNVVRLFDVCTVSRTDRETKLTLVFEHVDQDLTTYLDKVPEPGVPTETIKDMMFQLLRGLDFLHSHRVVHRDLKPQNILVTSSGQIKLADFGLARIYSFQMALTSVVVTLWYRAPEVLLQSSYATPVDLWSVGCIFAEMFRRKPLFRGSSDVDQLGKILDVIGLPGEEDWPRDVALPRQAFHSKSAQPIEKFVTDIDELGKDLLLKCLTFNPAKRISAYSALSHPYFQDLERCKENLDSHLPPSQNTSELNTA
Chain of CDK6/Cyclin D3 (P30281 whole entry partner): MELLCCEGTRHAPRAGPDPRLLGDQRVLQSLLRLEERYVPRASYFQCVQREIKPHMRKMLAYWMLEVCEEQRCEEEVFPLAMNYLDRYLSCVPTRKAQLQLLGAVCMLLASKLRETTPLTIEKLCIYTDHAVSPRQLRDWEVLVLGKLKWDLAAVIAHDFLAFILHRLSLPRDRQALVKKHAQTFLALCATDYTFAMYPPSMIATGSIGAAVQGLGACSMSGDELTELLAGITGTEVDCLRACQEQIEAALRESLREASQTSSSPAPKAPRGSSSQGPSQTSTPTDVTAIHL

[8] = biological target: T1, xanthine oxidase (XO) (Homo sapiens, UniProt P47989); assay: Xanthine oxidase inhibition assay; format: biochemical
T1 sequence (P47989 whole entry, species assumed): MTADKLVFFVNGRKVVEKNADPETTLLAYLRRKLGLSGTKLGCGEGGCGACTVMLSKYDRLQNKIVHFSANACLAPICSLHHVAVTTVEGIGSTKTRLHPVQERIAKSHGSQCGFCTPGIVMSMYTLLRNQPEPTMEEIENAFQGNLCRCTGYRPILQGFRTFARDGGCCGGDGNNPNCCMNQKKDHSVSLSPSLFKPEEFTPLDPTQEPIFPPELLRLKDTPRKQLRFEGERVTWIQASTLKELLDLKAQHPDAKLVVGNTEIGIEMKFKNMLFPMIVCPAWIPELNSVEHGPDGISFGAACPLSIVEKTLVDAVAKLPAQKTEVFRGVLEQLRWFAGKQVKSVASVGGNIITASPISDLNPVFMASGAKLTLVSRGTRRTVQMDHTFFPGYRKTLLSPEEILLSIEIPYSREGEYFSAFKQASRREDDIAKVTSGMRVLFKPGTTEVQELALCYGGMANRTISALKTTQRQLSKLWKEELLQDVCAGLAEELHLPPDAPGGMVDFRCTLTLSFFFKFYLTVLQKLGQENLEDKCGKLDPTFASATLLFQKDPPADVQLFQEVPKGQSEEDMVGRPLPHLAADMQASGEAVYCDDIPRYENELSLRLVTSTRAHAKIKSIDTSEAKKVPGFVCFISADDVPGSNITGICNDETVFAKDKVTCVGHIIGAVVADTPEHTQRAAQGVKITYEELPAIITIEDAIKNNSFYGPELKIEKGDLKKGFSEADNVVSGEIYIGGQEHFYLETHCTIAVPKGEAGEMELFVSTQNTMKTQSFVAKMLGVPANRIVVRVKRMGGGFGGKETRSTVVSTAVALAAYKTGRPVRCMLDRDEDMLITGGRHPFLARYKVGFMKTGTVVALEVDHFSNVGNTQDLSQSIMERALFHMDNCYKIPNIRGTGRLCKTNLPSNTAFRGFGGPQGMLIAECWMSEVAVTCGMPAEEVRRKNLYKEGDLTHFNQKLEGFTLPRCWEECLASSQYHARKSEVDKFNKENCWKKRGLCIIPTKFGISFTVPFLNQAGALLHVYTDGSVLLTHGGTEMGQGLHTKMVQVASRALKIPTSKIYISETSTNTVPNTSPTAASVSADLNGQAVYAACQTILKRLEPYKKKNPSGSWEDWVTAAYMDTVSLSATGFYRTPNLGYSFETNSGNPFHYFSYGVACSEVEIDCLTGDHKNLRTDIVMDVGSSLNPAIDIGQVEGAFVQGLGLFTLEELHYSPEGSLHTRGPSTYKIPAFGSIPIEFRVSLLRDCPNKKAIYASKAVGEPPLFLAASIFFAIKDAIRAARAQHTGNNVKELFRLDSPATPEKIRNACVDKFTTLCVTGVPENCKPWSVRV

[9] = biological target: T1, xanthine oxidase (XO); assay: Kinetics of xanthine oxidase inhibition; format: biochemical; settings: for V max: XO alone 2.25 / 2.21; for K m: XO alone Km 40
[10] = tested on: MV4-11 cell line; settings: MV4-11 cancer cell line; cited from earlier work

SMILES: O=C1C(=O)N(CCn2ncc3c(=O)[nH]cnc32)c2ccc(Cl)cc21 [6b, 5-Chloro-1-[2-(1,5-dihydro-4-oxopyrazolo[3,4-d]pyrimidin-1-yl)ethyl]indole-2,3-dione]
IC50 [1]: 13.2 µM
Selectivity index (SI) MDA-MB-231 [1]: 2.49
Cell percentage SubG1 ([2]; MV4-11, 1 μg mL^−1): 3.48 ± 1.178%
Cell percentage G2/M ([2]; MV4-11, 1 μg mL^−1): 17.67 ± 1.285%
Cell percentage S ([2]; MV4-11, 1 μg mL^−1): 27.15 ± 3.651%
Cell percentage G0/G1 ([2]; MV4-11, 1 μg mL^−1): 50.37 ± 4.619%
IC50 [3]: 15.1 µM
Selectivity index (SI) HepG2 [3]: 2.15
IC50 [4]: 5.85 µM
IC50 [5]: 16.2 µM
Selectivity index (SI) A498 [5]: 2.03

SMILES: COc1ccc2c(c1)C(=O)C(=O)N2CCn1ncc2c(=O)[nH]cnc21 [6c, 1-[2-(1,5-Dihydro-4-oxopyrazolo[3,4-d]pyrimidin-1-yl)ethyl]5-methoxyindole-2,3-dione]
IC50 [1]: 47.9 µM
IC50 [3]: 93.3 µM
IC50 [5]: 30.2 µM

SMILES: Oc1ncnc2[nH]ncc12 [Allopurinol]
Type of XO inhibition ([9]; Lineweaver–Burk plot): mixed
V max ([9]; inhibitor 0.1 μM): 1.51
K m ([9]; inhibitor 0.1 μM): 50
V max ([9]; inhibitor 1 μM): 1.33
K m ([9]; inhibitor 1 μM): 64
V max ([9]; inhibitor 10 μM): 0.55
K m ([9]; inhibitor 10 μM): 51

SMILES: CNC(=O)c1cc(Oc2ccc(NC(=O)Nc3ccc(Cl)c(C(F)(F)F)c3)cc2)ccn1 [Sorafenib, reference compound]
IC50 [1]: 81.3 µM
IC50 [3]: 44.7 µM
IC50 [5]: 63.1 µM

SMILES: O=C1C(=O)N(CCn2ncc3c(=O)[nH]cnc32)c2ccc(F)cc21 [6d, 5-Fluoro-1-[(2-(1,5-dihydro-4-oxopyrazolo[3,4-d]pyrimidin-1-yl)ethyl)]indole-2,3-dione]
IC50 [1]: 47.9 µM
IC50 [3]: 61.7 µM
IC50 [5]: 38.9 µM

SMILES: CC(=O)c1c(C)c2cnc(Nc3ccc(N4CCNCC4)cn3)nc2n(C2CCCC2)c1=O [Palbociclib]
Cell cycle arrest phase [10]: cell cycle arrest at the G1 phase

SMILES: O=C1C(=O)N(CCn2ncc3c(=O)[nH]cnc32)c2ccccc21 [6a, 1-[2-(1,5-Dihydro-4-oxopyrazolo[3,4-d]pyrimidin-1-yl)ethyl] indole-2,3-dione]
IC50 [1]: 91.2 µM
IC50 [6]: 0.309 µM
IC50 [3]: 151 µM
IC50 [7]: 0.603 µM
IC50 [5]: 58.9 µM
IC50 [8]: 43.7 ± 5.51 µM

Further lines, with some results ahead:

IC50 [3]: 56.2 µM
SMILES: NC(=S)N/N=C1\C(=O)N(CCn2cnc3c(N)ncnc32)c2ccc(F)cc21 [9d, (2Z)-2-{5-Fluoro-2-oxo-1-[2-(6-aminopurine-9-yl)ethyl]-1,2-dihydro-3H-indol-3-ylidene}hydrazine-1-carbothioamide]

IC50 [1]: 53.7 µM
IC50 [6]: 0.0708 µM
IC50 [3]: 13.2 µM
IC50 [7]: 0.0676 µM
IC50 [5]: 14.1 µM
IC50 [8]: 21.9 µM
SMILES: NC(=S)N/N=C1\C(=O)N(CCn2ncc3c(=O)[nH]cnc32)c2ccc(Cl)cc21 [8b, (2Z)-2-{5-Chloro-2-oxo-1-[2-(4-oxo-1,5-dihydropyrazolo[3,4-d]pyrimidin-1-yl)ethyl]-1,2-dihydro-3H-indol-3-ylidene}hydrazine-1-carbothioamide]
Selectivity index (SI) MDA-MB-231 [1]: 0.63
Selectivity index (SI) HepG2 [3]: 2.60
Selectivity index (SI) A498 [5]: 2.45

IC50 [1]: 83.2 µM
IC50 [3]: 17.4 µM
IC50 [5]: 166 µM
SMILES: Nc1ncnc2c1ncn2CCN1C(=O)C(=O)c2cc(F)ccc21 [7d, 1-[2-(6-Amino-9H-purin-9-yl)ethyl]-2,3-dihydro-5-fluoro-1H-indole-2,3-dione]

IC50 [1]: 209 µM
SMILES: Nc1ncnc2c1ncn2CCN1C(=O)C(=O)c2ccccc21 [7a, 1-[2-(6-Amino-9H-purin-9-yl)ethyl]-2,3-dihydro-1H-indole-2,3-dione]

IC50 [1]: 135 µM
IC50 [3]: 77.6 µM
IC50 [5]: 182 µM
SMILES: COc1ccc2c(c1)C(=O)C(=O)N2CCn1cnc2c(N)ncnc21 [7c, 1-[2-(6-Amino-9H-purin-9-yl)ethyl]-2,3-dihydro-5-methoxy-1H-indole-2,3-dione]

IC50 [1]: 19.5 µM
IC50 [6]: 0.513 µM
IC50 [3]: 6.03 µM
IC50 [4]: 11.8 µM
IC50 [7]: 1.51 µM
IC50 [5]: 52.5 µM
IC50 [8]: 66.1 µM
SMILES: Nc1ncnc2c1ncn2CCN1C(=O)C(=O)c2cc(Cl)ccc21 [7b, 1-[2-(6-Amino-9H-purin-9-yl)ethyl]-5-chloro-2,3-dihydro-1H-indole-2,3-dione]
Selectivity index (SI) MDA-MB-231 [1]: 3.64
Increase in S phase relative to control ([2]; MV4-11, 10 μg mL^−1, p < 0.05): 1.49 fold
Cell percentage SubG1 ([2]; MV4-11, 10 μg mL^−1): 6.15 ± 2.74% and 6.15 ± 2.739%
Cell percentage G2/M ([2]; MV4-11, 10 μg mL^−1): 13.32 ± 2.763%
Cell percentage S ([2]; MV4-11, 10 μg mL^−1): 36.66 ± 4.326%
Cell percentage G0/G1 ([2]; MV4-11, 10 μg mL^−1): 44.36 ± 4.193%
Selectivity index (SI) HepG2 [3]: 11.89
Selectivity index (SI) A498 [5]: 1.37

IC50 [3]: 25.1 µM
IC50 [5]: 105 µM
SMILES: NC(=S)N/N=C1\C(=O)N(CCn2ncc3c(=O)[nH]cnc32)c2ccc(F)cc21 [8d, (2Z)-2-{5-Fluoro-2-oxo-1-[2-(4-oxo-1,5-dihydropyrazolo[3,4-d]pyrimidin-1-yl)ethyl]-1,2-dihydro-3H-indol-3-ylidene}hydrazine-1-carbothioamide]
